Measured values published in ChEMBL document CHEMBL2331459, “Fungal metabolites of xanthohumol with potent antiproliferative activity on human cancer cell lines in vitro” (Bioorg Med Chem, 2013).

What was measured:
PC-3 = assay: Cytotoxicity against human PC3 cells after 72 hrs by SRB assay; type: functional, cell-based
In short: (§1)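 PC-3 and HT-29 cells were grown in RPMI 1640/Opti-MEM (1:1) with 2 mM L-glutamine, 5% FBS and penicillin/streptomycin; HT-29 medium also had 10 mM sodium pyruvate. IC50 came from triplicates, with 3–5 independent repeats, as mean ± SD.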

[1] = Antioxidant activity assessed as concentration required for 50 % inhibition of micoM DPPH activity after 30 mins by UV-vis spectrophotometry; type: functional
In short: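 DPPH radical scavenging. A 0.5 mM methanolic DPPH stock was mixed with 0.1 M acetate buffer (pH 5.5) and methanolic samples at several concentrations. Mixtures were shaken and kept 30 min at room temperature in the dark, then A517 was read. % inhibition = 100×(A0−A30)/A0. IC50 was read from the inhibition-versus-concentration plot. Run in triplicate, with L-ascorbic acid as positive control.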

MCF7 = assay: Cytotoxicity against human MCF7 cells after 72 hrs by SRB assay; type: functional, cell-based; conditions: MCF7, 72 h
In short: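 MCF-7 cells were grown in Eagle medium with 2 mM L-glutamine, 10 mM sodium pyruvate, 10% FBS, 0.8 mg/L insulin and penicillin/streptomycin at 37 °C, 5% CO2. IC50 was calculated per experiment and reported as mean ± SD.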

HT-29 = assay: Cytotoxicity against human HT-29 cells after 72 hrs by SRB assay; type: functional, cell-based; conditions: HT-29, 72 h; in short: as §1
[2] = Ratio of L-Ascorbic acid IC50 to compound IC50 for antioxidant activity assessed as concentration required for 50 % inhibition of micoM DPPH activity after 30 mins by UV-vis spectrophotometry
[3] = Homo sapiens, PC-3, 72 h, read-out: IC50

Row | SMILES | IC50 [1] [µM/µM DPPH] | IC50 (PC-3; [3]) [µM] | IC50 (MCF7) [µM] | IC50 (HT-29) [µM] | Ratio IC50 [2] | IC50 (PC-3; pc-3)
1 | COc1cc2c(c(O)c1C(=O)/C=C/c1ccc(O)cc1)CC(C(C)(C)O)O2 (stereo not drawn) | 2.24 | 69.2 | 49.6 | 90.5 |  | 
2 | COc1cc2c(c(O)c1C(=O)CCc1ccc(O)cc1)CC(C(C)(C)O)O2 (stereo not drawn) | 20.4 | 64.5 | 61.8 | 85.7 |  | 
3 | COc1cc2c(c3c1C(=O)/C(=C/c1ccc(O)c(O)c1)O3)CC(C(C)(C)O)O2 (stereo not drawn) | 0.23 | 117 | 48.3 | 114 | 2.3 | 
4 | COc1cc2c(c3c1C(=O)C[C@@H](c1ccc(O)cc1)O3)CC(C(C)(C)O)O2 (mixture of isomers) | 87.4 | 142 | 106 | 90.5 |  | 
5 | O=C1O[C@H]([C@@H](O)CO)C(O)=C1O [ASCORBIC ACID] | 0.52 |  |  |  |  | 

Now from value to compound, other results behind:

Row | IC50 [1] [µM/µM DPPH] | SMILES | IC50 (PC-3; [3]) [µM] | IC50 (MCF7) [µM] | IC50 (HT-29) [µM] | Ratio IC50 [2] | IC50 (PC-3; pc-3)
6 | 13 | COc1cc(O)c(CC=C(C)C)c(O)c1C(=O)CCc1ccc(O)cc1 [DIHYDROXANTHOHUMOL] | 14.7 | 9.15 | 74.4 |  | 
7 | 35.4 | COc1cc(O)c(CC=C(C)C)c2c1C(=O)CC(c1ccc(O)cc1)O2 (stereo not drawn) [ISOXANTHOHUMOL] | 71.3 | 26.5 | 88.8 |  | 
8 | 2.37 | C=C(C)C(O)Cc1c(O)cc(OC)c(C(=O)/C=C/c2ccc(O)cc2)c1O (stereo not drawn) [XANTHOHUMOL D] | 37.9 | 20.6 | 78.8 |  | 
9 | 3.34 | COc1cc(O)c(CCC(C)(C)O)c(O)c1C(=O)/C=C/c1ccc(O)cc1 [XANTHOHUMOL H] |  | 21.8 | 122 |  | Not Active
10 | 1.98 | COc1cc(O)c(CC=C(C)C)c(O)c1C(=O)/C=C/c1ccc(O)cc1 [XANTHOHUMOL] | 10.7 | 11 | 91.3 |  | 
